We go through six molecules from ChEMBL document CHEMBL2203144, “Synthesis and evaluation of antimicrobial activity of 4H-pyrimido[2,1-b]benzothiazole, pyrazole and benzylidene derivatives of curcumin” (Eur J Med Chem, 2012).

The structures appear in SMILES notation. Active and inactive are the calls of the source. The calls are words filed in the database; no cut-off is given here.

Test [1] relates to Aspergillus niger. As to the kind of experiment: Antifungal activity against Aspergillus niger after 72 hrs by agar disk diffusion method. It counts as functional. Put shortly: (§1)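 Sterile filter-paper discs dipped in the acetone dilutions of compound (20–0.315 µM/mL), then dried to remove acetone. Sabouraud dextrose agar plates spread with 1 mL fungal culture. Discs placed aseptically; one drug-free disc served as growth control; fluconazole reference. Plates incubated upright 72 h at 28 °C. Zone of inhibition measured in mm with a scale.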
A general note: In agar diffusion tests the substance spreads into inoculated agar from a disc or well.

For the next test, the system named is Pseudomonas aeruginosa. As to the kind of experiment: Antibacterial activity against Pseudomonas aeruginosa ATCC 23564 after 24 hrs by broth microdilution method. It is filed as functional. Put shortly: (§2)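 Microwell broth dilution in brain heart infusion broth (nutrient broth adjusted to pH 7.0). Inoculum from 16 h cultures, adjusted to 0.5 McFarland (1.5 × 10⁸ CFU/mL). 10 µL compound (serial dilutions 20 down to 0.625 or 0.312 µM/mL) plus 10 µL culture added to 150 µL broth. Incubated 24 h at 37 °C. MIC95 is the lowest concentration with no turbidity. Ciprofloxacin reference; inoculum and broth controls.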
In general terms: In broth dilution the organism is exposed to a series of concentrations in liquid medium.

The test system of the next test is Escherichia coli. As to the kind of experiment: Antibacterial activity against Escherichia coli ATCC 35218 after 24 hrs by broth microdilution method. It counts as functional. Put shortly:
as §2

Another test concerns Staphylococcus aureus. As to the kind of experiment: Antibacterial activity against Staphylococcus aureus ATCC 11632 after 24 hrs by broth microdilution method. It counts as functional. Put shortly:
as §2

For another test, the system named is Providencia rettgeri. As to the kind of experiment: Antibacterial activity against Providencia rettgeri DRDE after 24 hrs by broth microdilution method. It is filed as functional. Put shortly: as §2
For test [2], the system named is Aspergillus flavus. As to the kind of experiment: Antifungal activity against Aspergillus flavus after 72 hrs by broth dilution method. It counts as functional. An outline of the steps: (§3)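 Compounds and fluconazole reference were dissolved in acetone at 120 µM/mL and serially diluted to 20–0.315 µM/mL. 10 µL compound plus 10 µL fungal culture broth added to 150 µL Sabouraud dextrose medium per well. Optical density recorded, then incubated 72 h at 28 °C. MIC95 taken from absence of turbidity. Acetone-at-same-dilution solvent control.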

Test [3] relates to Aspergillus fumigatus. As to the kind of experiment: Antifungal activity against Aspergillus fumigatus after 72 hrs by agar disk diffusion method. It is filed as functional. Put shortly: as §1
Test [4] concerns Aspergillus flavus. As to the kind of experiment: Antifungal activity against Aspergillus flavus after 72 hrs by agar disk diffusion method. It counts as functional. An outline of the steps: as §1
Another test concerns Bacillus cereus. As to the kind of experiment: Antibacterial activity against Bacillus cereus MTCC 7350 after 24 hrs by broth microdilution method. It counts as functional. Put shortly:
as §2

Test [5] in a line: Cytotoxicity against human L123 cells after 48 hrs by MTT assay. It is filed as cell-based. Put shortly: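 MTT assay. 2×10³ cells per well in MEM + 10% FBS, attached 24 h, then treated at 5, 10, 20, 50 and 100 µM/mL for 48 h; controls received medium with 0.2% DMSO. Duplicate treatments. Cells PBS-washed, given MTT (stock 1 mg/mL) for 4 h at 37 °C. Formazan dissolved in DMSO, read at 590 nm. IC50 is the concentration reducing viability by 50%.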
In general terms: Tetrazolium assays rely on reduction of a dye to a coloured formazan, in cell work by metabolically active cells.

The next test has as its system Salmonella typhi. As to the kind of experiment: Antibacterial activity against Salmonella typhi ATCC 15499 after 24 hrs by broth microdilution method. It counts as functional. An outline of the steps: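 Broth microdilution in brain heart infusion broth in microwells. Inoculum was prepared from 16 h cultures adjusted to the 0.5 McFarland standard (1.5 × 10⁸ CFU/mL). Compounds were serially diluted from 20 down to 0.625 µM/mL and added to the broth, followed by the bacterial culture. Plates were incubated 24 h at 37 °C, with optical density read. MIC95 was the lowest concentration giving no turbidity. Inoculum and broth controls were included.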

The subject of test [6] is Aspergillus fumigatus. As to the kind of experiment: Antifungal activity against Aspergillus fumigatus after 72 hrs by broth dilution method. It counts as functional. An outline of the steps:
as §3

Test [7] has as its system Aspergillus niger. As to the kind of experiment: Antifungal activity against Aspergillus niger after 72 hrs by broth dilution method. It counts as functional. An outline of the steps: as §3
Where [8] appears, read: Salmonella enterica subsp. enterica serovar Typhi.

On to `COc1cc(/C=C/C(=O)C2=C(/C=C/c3ccc(O)c(OC)c3)N=C3Sc4ccccc4N3C2c2c(Cl)cccc2Cl)ccc1O` (stereo not drawn), for which the “inhibition zone (IZ)” value in the test on Aspergillus niger [1], with Aspergillus fumigatus [3] and with Aspergillus flavus [4] was “inactive” each time. Also, the MIC95 is reported as 20 uM/ml against Pseudomonas aeruginosa, 20 uM/ml with Escherichia coli, 10 uM/ml with Providencia rettgeri and 5 uM/ml with Bacillus cereus. Moreover, the MIC95 entry in the test with Staphylococcus aureus, with Aspergillus flavus [2], in the test on Salmonella typhi (setting [8]), in the test on Aspergillus fumigatus [6] and with Aspergillus niger [7] was “inactive” each time. The molecule also showed an IC50 in [5] of over 100 uM/ml.
For `COc1cc(/C=C/C(=O)C2=C(/C=C/c3ccc(O)c(OC)c3)N=C3Sc4ccccc4N3C2c2ccccc2)ccc1O` (stereo not drawn), the “inhibition zone (IZ)” value with Aspergillus niger [1], in the test on Aspergillus fumigatus [3] and with Aspergillus flavus [4] was “inactive” throughout. The MIC95 against Pseudomonas aeruginosa is recorded as 10 uM/ml; in the test with Staphylococcus aureus, 20 uM/ml; against Providencia rettgeri, 20 uM/ml; with Bacillus cereus, 5 uM/ml; in the test on Salmonella typhi it was 20 uM/ml. For the same molecule, the MIC95 entry with Escherichia coli, in the test on Aspergillus flavus [2], in the test with Aspergillus fumigatus [6] and with Aspergillus niger [7] was “inactive” each time. The molecule further yielded an IC50 in test [5] of over 100 uM/ml.
For the molecule `COc1cc(/C=C/C(=O)C2=C(/C=C/c3ccc(O)c(OC)c3)N=C3Sc4ccccc4N3C2c2ccccc2O)ccc1O` (stereo not drawn), the “inhibition zone (IZ)” value in the test on Aspergillus niger [1], in the test on Aspergillus fumigatus [3] and with Aspergillus flavus [4] was “inactive” each time. Besides, the MIC95 against Pseudomonas aeruginosa amounted to 20 uM/ml; against Staphylococcus aureus, 20 uM/ml; in the test on Bacillus cereus it was 5 uM/ml. The MIC95 entry in the test on Escherichia coli, with Providencia rettgeri, in the test on Aspergillus flavus [2], with Salmonella typhi (setting [8]), in the test on Aspergillus fumigatus [6] and in the test with Aspergillus niger [7] was “inactive” throughout. Besides, in [5], the IC50 is given as 50 uM/ml.
As to `COc1cc(/C=C/C(=O)C(=Cc2ccc(N(C)C)cc2)C(=O)/C=C/c2ccc(O)c(OC)c2)ccc1O`, the figures for the “inhibition zone (IZ)” value in the test with Aspergillus niger [1] and with Aspergillus fumigatus [3] were 15 mm and 20 mm, respectively. For the same molecule, the MIC95 against Pseudomonas aeruginosa is recorded as 1.25 uM/ml; against Staphylococcus aureus, 5 uM/ml; against Bacillus cereus it was 0.625 uM/ml; against Salmonella typhi, 2.5 uM/ml; against Aspergillus fumigatus [6], 1.25 uM/ml; against Aspergillus niger [7] it was 5 uM/ml. Also, the MIC95 result with Escherichia coli, in the test with Providencia rettgeri and in the test on Aspergillus flavus [2] was “inactive” each time. For the same molecule, the “inhibition zone (IZ)” value with Aspergillus flavus [4] was “inactive”. For the same molecule, the IC50 in test [5] was over 100 uM/ml.
With `COc1cc(C=C(C(=O)/C=C/c2ccc(O)c(OC)c2)C(=O)/C=C/c2ccc(O)c(OC)c2)ccc1O`, the “inhibition zone (IZ)” value with Aspergillus niger [1] and in the test on Aspergillus fumigatus [3] was “inactive” throughout. In addition, the MIC95 stood at 2.5 uM/ml against Pseudomonas aeruginosa; 2.5 uM/ml against Staphylococcus aureus; 2.5 uM/ml in the test with Providencia rettgeri; 1.25 uM/ml with Aspergillus flavus [2]; 1.25 uM/ml in the test with Bacillus cereus; 5 uM/ml against Salmonella typhi. Moreover, the MIC95 result with Escherichia coli, in the test with Aspergillus fumigatus [6] and in the test on Aspergillus niger [7] was “inactive” in each case. Moreover, the “inhibition zone (IZ)” value in the test on Aspergillus flavus [4] was found to be 20 mm. Moreover, the IC50 in [5] was over 100 uM/ml.
As for `COc1cc(/C=C/C(=O)C2=C(/C=C/c3ccc(O)c(OC)c3)N=C3Sc4ccccc4N3C2c2ccc(Cl)cc2)ccc1O` (stereo not drawn), the “inhibition zone (IZ)” value in the test on Aspergillus niger [1], in the test with Aspergillus fumigatus [3] and in the test with Aspergillus flavus [4] was “inactive” throughout. For the same molecule, the MIC95 was found to be 20 uM/ml with Pseudomonas aeruginosa, 10 uM/ml against Escherichia coli and 5 uM/ml in the test on Bacillus cereus. Besides, the MIC95 entry with Staphylococcus aureus, in the test on Providencia rettgeri, in the test on Aspergillus flavus [2], with Salmonella typhi (setting [8]), in the test with Aspergillus fumigatus [6] and in the test on Aspergillus niger [7] was “inactive” throughout. This molecule also gave an IC50 in test [5] of over 100 uM/ml.
